The text below walks through data of ChEMBL document CHEMBL1149297 (J Med Chem, 2004).

Assay [1] addresses T1, Neuronal acetylcholine receptor; alpha3/beta4 (Homo sapiens, UniProt P30926+P32297). Nature of the assay: Agonist activity at alpha-3-beta-4 nAChR in KXalpha-3-beta-4R2 cells by rubidium efflux assay relative to nicotine. Format: functional, cell-based. The arrangement: concentration or dose not given beside the values. An outline of the steps:
(§1)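 KXα3β4R2 cells (stably expressing α3β4 nAChR) grown in selection MEM with 10% FBS and geneticin, plated on poly(D-lysine) and grown 48 h at 37 °C to >90% confluence. Cells were loaded with 86Rb+ (2 μCi/well) for 4 h at 37 °C and washed three times in buffer A (Hepes/NaCl/KCl/MgSO4/CaCl2/glucose, pH 7.4). Compound in buffer A was applied for 2 min, and efflux was counted by liquid scintillation.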

In assay [2] the target is T1, Neuronal acetylcholine receptor; alpha3/beta4. Nature of the assay: Agonist activity at alpha-3-beta-4 nAChR in KXalpha-3-beta-4R2 cells by rubidium efflux assay. Format: functional, cell-based. An outline of the steps:
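KXα3β4R2 cells stably expressing α3β4 nAChRs, grown in MEM/10% FBS with geneticin selection, plated on poly(D-lysine) and grown 48 h at 37 °C to >90% confluence. Loaded with 86Rb+ (2 μCi/well) 4 h at 37 °C, washed in Hepes-buffered saline pH 7.4, then exposed to compound for 2 min. Released 86Rb+ counted by liquid scintillation.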

For assay [3] the target is unchanged. Nature of the assay: Agonist activity at alpha3beta4 nAChR in KXalpha-3-beta-4R2 cells by rubidium efflux assay at 1 mM. The format is functional, cell-based. An outline of the steps: as §1
For assay [4] the target is unchanged. Nature of the assay: Displacement of [3H]epibatidine from alpha-3-beta-4 nAChR immobilized on liquid chromatographic stationary phases. Format: protein-complex assay. Background: Displacement assays read how much labelled ligand stays bound in the presence of the test substance.
The target of assay [5] is Neuronal acetylcholine receptor; alpha4/beta2 (Homo sapiens) (UniProt P17787+P43681). Nature of the assay: Displacement of [3H]epibatidine from alpha-4-beta-2 nAChR immobilized on liquid chromatographic stationary phases. The format is protein-complex assay.

Calls of active or inactive are those of the source. No cut-off for these calls is given here.

Broadly, the EC50 is the concentration that produces a half-maximal response.

T1 sequence (P30926 whole entry): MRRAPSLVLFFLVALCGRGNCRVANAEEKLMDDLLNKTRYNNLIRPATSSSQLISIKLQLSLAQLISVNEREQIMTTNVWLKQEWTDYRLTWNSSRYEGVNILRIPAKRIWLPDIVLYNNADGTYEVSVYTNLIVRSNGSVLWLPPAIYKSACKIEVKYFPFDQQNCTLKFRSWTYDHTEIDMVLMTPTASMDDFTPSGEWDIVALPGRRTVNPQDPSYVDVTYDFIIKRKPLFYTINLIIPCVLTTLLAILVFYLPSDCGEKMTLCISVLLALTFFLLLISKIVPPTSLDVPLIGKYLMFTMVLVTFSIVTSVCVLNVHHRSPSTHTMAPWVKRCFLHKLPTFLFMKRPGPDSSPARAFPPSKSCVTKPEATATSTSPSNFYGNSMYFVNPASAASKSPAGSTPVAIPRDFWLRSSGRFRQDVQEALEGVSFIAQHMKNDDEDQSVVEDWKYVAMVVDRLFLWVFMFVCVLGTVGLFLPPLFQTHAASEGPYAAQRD
T1 sequence (P32297 whole entry): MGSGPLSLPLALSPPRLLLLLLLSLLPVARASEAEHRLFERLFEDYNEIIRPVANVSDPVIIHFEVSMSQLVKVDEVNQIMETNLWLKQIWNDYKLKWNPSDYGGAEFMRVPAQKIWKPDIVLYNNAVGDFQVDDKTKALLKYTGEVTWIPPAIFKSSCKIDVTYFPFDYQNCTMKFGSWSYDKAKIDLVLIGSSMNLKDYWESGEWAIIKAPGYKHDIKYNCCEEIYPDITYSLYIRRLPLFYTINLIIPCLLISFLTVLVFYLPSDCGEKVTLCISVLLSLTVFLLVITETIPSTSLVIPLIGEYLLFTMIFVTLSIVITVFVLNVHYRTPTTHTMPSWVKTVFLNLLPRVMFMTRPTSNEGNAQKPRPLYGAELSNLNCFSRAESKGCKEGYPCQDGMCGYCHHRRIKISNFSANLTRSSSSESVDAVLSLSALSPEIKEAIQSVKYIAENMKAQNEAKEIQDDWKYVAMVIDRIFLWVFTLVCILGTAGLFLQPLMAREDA

`Clc1ccc(C2CC3CCC2N3)cn1` (configuration not stated): the result in assay [1] was inactive.
In assay [2], `c1cc2c(cn1)[C@@H]1NCCC[C@@H]1CC2` yielded an EC50 greater than 1000 µM. In assay [1], the Activity is 10%. In assay [3], the result was Active.
As for `COC(=O)N1CC[C@@H]2C[C@@H](Sc3ccccc3)c3cc(Cl)nc(Cl)c3[C@@H]21`, in assay [2], the concentration giving a half-maximal response (EC50) is greater than 1000 µM. The Activity was 10% in assay [1], -0.04 mL in assay [4] and 0.17 mL in assay [5]. Moreover, the result in assay [3] was inactive.
Compound `COC(=O)N1CCC[C@@H]2C=Cc3cc(Cl)nc(Cl)c3[C@@H]21` returned a half-maximal effective concentration (EC50) in assay [2] of 13.8 µM. The Activity in assay [1] stood at 75%.
`Clc1cc2c(c(Cl)n1)[C@@H]1NCC[C@@H]1C[C@H]2Sc1ccccc1` yielded a 50% effective concentration (EC50) in assay [2] of 26.4 µM. In addition, the Activity in assay [1] was 35%.
In assay [2], `COC(=O)N1CCC[C@@H]2C[C@@H](Sc3ccccc3)c3cc(Cl)nc(Cl)c3[C@@H]21` had a half-maximal effective concentration (EC50) of 18.2 µM. The compound further gave an Activity in assay [1] of 100%.
Consider `CN1CCC[C@H]1c1cccnc1`, for which the Activity in assay [1] was determined as 100%; in assay [4] it was 0.16 mL; in assay [5] it was 0.26 mL.
With `COC(=O)N1CC[C@@H]2CCc3ccncc3[C@@H]21`, the figures for the Activity in assay [4] and in assay [5] were 0.12 mL and 0.23 mL, respectively.
In assay [2], `COC(=O)N1CC[C@@H]2C=Cc3cc(Cl)nc(Cl)c3[C@@H]21` had an EC50 of 20.8 µM. Further, the Activity in assay [1] is 100%; in assay [4], 0.28 mL; in assay [5], 0.28 mL.
Compound `COC(=O)N1CC[C@@H]2C[C@@H](S(=O)(=O)c3ccccc3)c3cc(Cl)nc(Cl)c3[C@@H]21` came in with an EC50 in assay [2] greater than 1000 µM. The Activity in assay [1] is 10%; in assay [4], -0.12 mL; in assay [5], 0.13 mL.
In the case of `COC(=O)N1CC[C@@H]2CCc3ccnc(Cl)c3[C@@H]21`, the EC50 in assay [2] was greater than 1000 µM. Besides, the Activity in assay [1] was 10%; in assay [4] it was -0.32 mL; in assay [5], 0.18 mL.
